Screens as filed in PubChem.
HTRA1 inh: inhibitors of human serine peptidase HTRA1 | recombinant HTRA1, FP-rhodamine activity-based probe, fluorescence polarization | 340,000 compounds, 0.5% hits | AID 504803 | Q92743 | inhibition, % at 5.96 µM; in the data active = inhibition above about 36%
rCAG RNA binder: binds r(CAG) RNA repeats; r(CAG) RNA repeat, TO-PRO-1 dye displacement fluorescence; inhibition, % at 3 µM; 370,000 compounds, 1.3% hits; AID 651821;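 active = inhibition above the plate cutoff, the mean of all test compounds on that plate plus 3 SD, cut at about 35% in these data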;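 note: higher means more dye released from RNA so lower well fluorescence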
LEDGF integ inh: blocks HIV-1 LEDGF/p75-dependent DNA integration; TR-FRET IN-LEDGF/p75 DNA integration, Eu/Cy5; inhibition, % at 3.7 µM; 370,000 compounds, 0.64% hits;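 active = inhibition above the screen-wide mean plus 3 SD, cut at about 13% in these data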;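 note: signal is the Cy5 over europium emission ratio at 671 and 618 nm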
ABHD4 inh: inhibits mouse alpha/beta hydrolase domain 4; 370,000 compounds, 0.54% hits; inhibition, % at 8.92 µM; Q8VD66; AID 720543; purified mABHD4, FP-Rh probe fluorescence polarization;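 active = inhibition exceeding the mean over every tested compound plus 3 SD, cut at about 30% in these data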
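Test system: mABHD4 protein; Read-out basis: % inhibition; Incubation: 45 min + 60 min at 25 °C; Repeats: single replicate; Technique: fluorescence polarization with parallel and perpendicular emission, 525/598 nm; Compound: 8.92 µM, single dose; Benchmarks: full inhibition S159A mutant plus DMSO, zero as sample-well median.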
DAGLB inh: diacylglycerol lipase beta (human) inhibition; inhibition, % at 5.17 µM; HEK293T DAGLB membrane lysate, EnzChek fluorogenic substrate; Q8NCG7; 340,000 compounds, 0.059% hits; in the data active = inhibition above about 34%
PRMT1 FP inh: inhibitors of human PRMT1. 370,000 compounds, 1.3% hits. inhibition, % at 2.79 µM. Q99873. recombinant PRMT1, activity-based probe fluorescence polarization;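 active = inhibition above about 21% made by adding two undisclosed values, limit read from the data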
Target sequence (Q99873 whole entry, looked up): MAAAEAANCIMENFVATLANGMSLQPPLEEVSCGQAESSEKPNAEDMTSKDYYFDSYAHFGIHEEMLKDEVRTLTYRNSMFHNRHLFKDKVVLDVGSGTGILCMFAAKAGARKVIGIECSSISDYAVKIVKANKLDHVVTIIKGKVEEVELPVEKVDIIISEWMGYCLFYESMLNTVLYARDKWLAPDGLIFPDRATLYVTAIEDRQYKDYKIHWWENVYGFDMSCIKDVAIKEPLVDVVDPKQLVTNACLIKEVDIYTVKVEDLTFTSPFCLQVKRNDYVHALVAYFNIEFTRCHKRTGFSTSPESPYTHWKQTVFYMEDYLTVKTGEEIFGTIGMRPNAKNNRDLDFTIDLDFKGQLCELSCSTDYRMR
PRMT1 inh conf: PRMT1 (human) inhibition, FP confirmation; shares compounds with PRMT1 FP inh; recombinant His-PRMT1, activity-based probe fluorescence polarization; inhibition, % at 2.79 µM; 3,300 compounds, 42% hits; AID 687036;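 active = mean inhibition across replicates above the hit cutoff derived for the earlier primary screen, cut at about 22% in these data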
Each line names hits and unclear results; the compound was inactive in the other large screens (follow-up assays come after a bar, where shown). An excerpt weighted towards active compounds, which were near 3.2% of everything screened.

Cc1ccc(O)c(CP(=O)(c2ccccc2)c2ccccc2)c1	none
Cc1ccc(NC(=O)Cn2c(O)c(N=NS(=O)(=O)c3ccc(C)cc3)c3ccccc32)cc1	PRMT1 FP inh 29.4 | PRMT1 inh conf 23.0
Cc1ccccc1-n1c(O)cc(=O)[nH]c1=S	PRMT1 FP inh 28 | PRMT1 inh conf inactive
NS(=O)(=O)c1ccc(CCNC(=O)c2ccc[nH]c2=S)cc1	PRMT1 FP inh 39 | PRMT1 inh conf inactive
Cc1cc(C)nc(OC(C(=O)O)C(OCc2ccccc2)(c2ccccc2)c2ccccc2)n1 (configuration not stated)	none
COc1ccc(CNC(=O)c2cccnc2Sc2ccc(C)c(C)c2)cc1	none
CC(OC(=O)c1ccc(F)c(S(=O)(=O)N2CCOCC2)c1)C(=O)NCC1CCCCC1 (configuration not stated)	none
CCCOC(=O)c1ccc(NC(=O)CSC2=Nc3ccccc3C3CC=NN23)cc1 (configuration not stated)	PRMT1 FP inh 34.8 | PRMT1 inh conf inactive
Cc1cccc(C)c1NC(=O)C1(C)CN(S(C)(=O)=O)CC(=O)N1CCOc1ccccc1 (configuration not stated)	none (no result: HTRA1 inh, DAGLB inh)
Cc1ccc(-c2cccc(NC(=O)C3C(C(=O)O)[C@@H]4C=C[C@H]3C4)c2)o1 (some centres not stated)	PRMT1 FP inh 64.8 | PRMT1 inh conf inactive
Cc1c(N2C(=O)/C(=C/C3CC=CCC3)SC2=S)c(=O)n(-c2ccccc2)n1C (configuration not stated)	PRMT1 FP inh 39 (no result: HTRA1 inh, DAGLB inh) | PRMT1 inh conf 26
Cc1ccc2c(c1)c1c(n2CC(O)CN2C(=O)CNC2=O)C(=O)CCC1 (configuration not stated)	PRMT1 FP inh 33 | PRMT1 inh conf inactive
Clc1cccc(Cc2c(-c3ccco3)nc3ccc(Cl)cn23)c1	PRMT1 FP inh 47 (no result: HTRA1 inh, DAGLB inh) | PRMT1 inh conf inactive
CCCCOc1ccc(N2C(=O)CC(NCCc3ccc(S(N)(=O)=O)cc3)C2=O)cc1 (configuration not stated)	PRMT1 FP inh 40.2 | PRMT1 inh conf inactive
CC(=O)NC1=C(NC2CCS(=O)(=O)C2)C(=O)c2ccccc2C1=O (configuration not stated)	PRMT1 FP inh 44 | PRMT1 inh conf 67
COC(=O)c1ccc(N2C(=O)CC(SCC(=O)Nc3ccc(OC)cc3)C2=O)cc1 (configuration not stated)	PRMT1 FP inh 53 | PRMT1 inh conf 49
Nc1nonc1N/N=C\c1ccccc1	none
Cc1c(N2C(=O)/C(=C\c3ccccc3O)SC2=S)c(=O)n(-c2ccccc2)n1C	PRMT1 FP inh 47 | PRMT1 inh conf 83
NC(=O)c1cc[n+](CC(=O)c2ccc(NC(=O)c3ccccc3)cc2)cc1	none
CCOC(=O)c1ccc(N2C(=O)CC(SCC(=O)Nc3ccc(S(N)(=O)=O)cc3)C2=O)cc1 (configuration not stated)	PRMT1 FP inh 82 | PRMT1 inh conf 83
CCCC(=O)NC1=C(Cl)C(=O)c2ccccc2C1=O	PRMT1 FP inh 95 | PRMT1 inh conf 94
O=C1CC(N2CCN(c3ccc(O)cc3)CC2)C(=O)N1Cc1cccs1 (configuration not stated)	PRMT1 FP inh 49 | PRMT1 inh conf inactive
CC(C)(C)n1nnnc1C(c1cccs1)N1CCN(C/C=C/c2ccccc2)CC1 (configuration not stated)	none (no result: HTRA1 inh, DAGLB inh)
CCc1cn(S(=O)(=O)c2ccccc2OC)nc1N	none (no result: rCAG RNA binder, LEDGF integ inh, ABHD4 inh, PRMT1 FP inh)
C=CCc1ccccc1OCC(O)CN1C(=O)c2ccccc2C1=O (configuration not stated)	none
O=C(Nc1ccccc1)C(Cl)C(=O)c1ccccc1 (configuration not stated)	PRMT1 FP inh 61.9 | PRMT1 inh conf 79.0
COC(=O)C(N)Cc1ccc(O)cc1 (configuration not stated)	none
C[C@]1(C2CCCC2)Cc2cc(OCC(=O)O)c(Cl)c(Cl)c2C1=O	none
C=Cc1ccc2c(c1)N(C)C(=C)S2	PRMT1 FP inh 81.0 | PRMT1 inh conf 60.8
O=C1Nc2c(c(=O)[nH]c(=O)n2-c2ccccc2)C1(Nc1ncccn1)C(F)(F)F (configuration not stated)	none
O=C(CC1Sc2ncnn2C1=O)Nc1ccc(Br)cc1 (configuration not stated)	PRMT1 FP inh 53 | PRMT1 inh conf 54
O=C(NC(Cc1ccccc1)C(=O)O)/C(=C/c1ccco1)NC(=O)c1cccc(Br)c1 (configuration not stated)	PRMT1 FP inh 25 | PRMT1 inh conf inactive
CC1=NC(C(F)(F)F)(C(F)(F)F)C(C#N)=C(C)N1	none
O=C1NC(=O)/C(=C/c2ccccc2Oc2ccc(Cl)cc2)S1	none
O=C(CSc1nccn(-c2ccc(Br)cc2)c1=O)NC1CCCC1	none
O=C(NNc1nc2cc3c(cc2s1)OCO3)c1cccc(F)c1	PRMT1 FP inh 33 | PRMT1 inh conf inactive
CSc1ccc(C2C(C#N)=C(N)N(c3ccccc3)C3=C2C(=O)CCC3)cc1 (configuration not stated)	none
Cc1ccccc1NC(=S)N(C)Cc1cccs1	none
CCOC(=O)N1CCC(NC(=O)CCN2C(=O)C3C4C=CC(C4)C3C2=O)CC1 (configuration not stated)	none
Cn1cc(Br)c(C(=O)N2CCN(c3cccc(Cl)c3)CC2)n1	none
O=C(CN(CC1CCCO1)C(=O)CNS(=O)(=O)c1ccc(F)cc1)NCc1ccc(F)cc1 (configuration not stated)	none
COc1ccc(COC(=O)C2CC(=O)N(Cc3ccc(C)cc3)C2)cc1 (configuration not stated)	none (no result: rCAG RNA binder, LEDGF integ inh, ABHD4 inh, PRMT1 FP inh)
CC(=O)Nc1ccc(S[C@@H](CCN2CC[C@H](O)CCC2=O)c2ccccc2)cc1	PRMT1 FP inh 36 | PRMT1 inh conf 28
O=C1c2ccccc2C(O)N1CCN1CCOCC1 (configuration not stated)	none
CC12c3ccccc3C(c3ccccc31)C1C(=O)N(c3cccnc3)C(=O)C12 (configuration not stated)	none
Cc1c(C(=O)NCc2ccc3c(c2)OCCO3)sc(=O)n1Cc1ccc(S(=O)(=O)N(C)C)cc1	none (no result: HTRA1 inh, DAGLB inh)
CC(C)N(C(=O)[C@H]1C[C@H](CC(=O)NCCc2ccccn2)C(=O)N2CCc3c([nH]c4cc(-c5ccco5)ccc34)[C@]12C)C(C)C	PRMT1 FP inh 40 | PRMT1 inh conf inactive
O=Cc1ccccc1-n1cccn1	none
COc1ccc(N2C(=O)CC(NC34CC5CC(CC(C5)C3)C4)C2=O)c(OC)c1 (configuration not stated)	PRMT1 FP inh 89.1 | PRMT1 inh conf inactive
